Screens (PubChem BioAssay)
T cruzi inh: T. cruzi replication inhibition; T. cruzi beta-gal in NIH3T3, luminescence, 90 h; inhibition, % (test concentration not listed); hit rate 1.4% among 300,000; AID 1885;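 active = mean inhibition across valid replicates above about 55%, limit read from the data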;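 also: signal also drops with host cell toxicity which is not excluded here; higher percent means less beta-gal luminescence so fewer parasites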
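Material: NIH/3T3 host cells with β-galactosidase reporter T. cruzi; Input: 5,000 host fibroblasts per well; Medium: DMEM, 2% fetal bovine serum; Compound: 50 nL DMSO compound solution per well; Schedule: 3 h host attachment, then at least 90 h co-culture; Detection: luminescent β-galactosidase signal after 60 min lysis.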
FID counter: fluorescent intercalator displacement, NS3 helicase counter-screen | DNA fluorescent intercalator displacement, fluorescence | AID 1845 | inhibition, % at 7.9 µM | hit rate 0.17% among 290,000; in the data active = inhibition above about 37%;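 also: higher means more ethidium bromide displaced from hairpin DNA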
MEKK3 PB1 HTS: modulators (inhibitors or enhancers) of MEK5 binding to human MEKK3 PB1 domain | binding response (% of control), % at 10 µM | bead-based flow cytometry, Alexa488-MEK5 binding to MEKK3; actives lie on both sides; 0 = blocked by unlabeled MEK5, 100 = vehicle | hit rate 1.4% among 290,000 | Q99759;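 active = binding response more than 3 SD above or below the average of its plate-row segment, actives on both sides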;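 also: Alexa488 bead fluorescence after subtracting the streptavidin-only scavenger bead signal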
Target sequence (Q99759 whole entry, looked up, the tested form may be a part): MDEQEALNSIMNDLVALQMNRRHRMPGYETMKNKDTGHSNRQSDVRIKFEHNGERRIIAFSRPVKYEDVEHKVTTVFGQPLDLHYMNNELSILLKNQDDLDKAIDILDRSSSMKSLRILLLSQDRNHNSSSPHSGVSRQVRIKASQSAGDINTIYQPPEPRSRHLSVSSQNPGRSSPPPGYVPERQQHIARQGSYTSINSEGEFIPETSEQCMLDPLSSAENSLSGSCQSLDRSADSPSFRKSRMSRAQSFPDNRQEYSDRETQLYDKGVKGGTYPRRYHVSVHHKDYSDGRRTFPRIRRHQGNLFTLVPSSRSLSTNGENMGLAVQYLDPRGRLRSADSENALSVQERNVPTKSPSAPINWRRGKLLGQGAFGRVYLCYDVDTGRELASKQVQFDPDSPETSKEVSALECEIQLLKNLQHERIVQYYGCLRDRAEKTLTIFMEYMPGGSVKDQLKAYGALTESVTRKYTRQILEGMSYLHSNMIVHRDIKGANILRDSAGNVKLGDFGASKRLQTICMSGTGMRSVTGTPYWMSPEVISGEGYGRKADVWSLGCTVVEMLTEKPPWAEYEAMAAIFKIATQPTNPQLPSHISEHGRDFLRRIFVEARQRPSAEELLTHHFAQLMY
MEKK2mut PB1 HTS: signal of MEK5 binding to mutant human MEKK2 PB1 domain. bead flow cytometry, Alexa488-MEK5 binding to MEKK2 mutant. percent response, % at 10 µM. hit rate 0.35% among 290,000; in the data active = percent response above about 24%, passing the limit was not always enough
HCV NS3 hel inh: HCV NS3 helicase inhibition; AID 1800; inhibition, % at 10.9 µM; NS3 helicase DNA unwinding, Cy5 molecular beacon fluorescence; hit rate 0.56% among 290,000;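 active = inhibition above the mean of all tested compounds plus 3 SD, set per campaign, cut at about 35% in these data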
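Measured by: Cy5 fluorescence, 0 and 60 min reads / Assay system: NS3 helicase fragment of HCV / Control set: low DMSO, high thioflavine S at 110 µM / Times: 1 h reaction at 25 °C, ATP-initiated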
MEKK2wt PB1 HTS: raises or lowers MEK5 binding to wildtype human MEKK2 PB1 domain; Q9Y2U5; bead flow cytometry, Alexa488-MEK5 binding to MEKK2 WT; actives lie on both sides; binding response (% of control), % at 10 µM; hit rate 1.1% among 290,000; AID 1531; in the data active = binding response below about 67% or above about 130%
Of the large screens only hits and unclear results are named; the others gave an inactive call; [ ] = dose if it differs, or a comment. Only some compounds are listed: those with a hit (about 4.1% of all), similar ones and a draw of the others.

CCOC(=O)c1cnc2ccc(OCC)cc2c1N1CCN(c2ccccc2OC)CC1	T cruzi inh 57.0
Cc1nnc(N2CCOCC2)c2nn(-c3ccccc3)c(C)c12	none
CCC(=O)Nc1ccc2c(c1)nc1n2CCN(CCOC)C1	none
Fc1cccc2sc(N3CCCC3)nc12	none
COc1ccc(-n2cnnc2SCC(=O)NC2CCCc3ccccc32)cc1 (configuration not stated)	none
CCN(CC)C(=O)c1cn(CCC#N)nc1-c1ccc(F)cc1	none
O=C(CCC(=O)c1ccc(F)cc1)Nc1cccc(Br)c1	none
Cc1nc2c(-c3ccc(Cl)cc3)c(C)[nH]n2c(=O)c1Cc1ccccc1	T cruzi inh 63
Cc1nc2c(-c3ccccc3)c(C)[nH]n2c(=O)c1Cc1ccccc1	none
C/C(=N\NC(=O)Cc1ccc(Cl)cc1)c1ccccc1O	T cruzi inh 63
CCOC(=O)C1(Cc2ccccc2)CCCN(C(=O)c2ccc(-n3ccnc3)cc2)C1 (configuration not stated)	none
COc1ccc(CNS(=O)(=O)c2cc3c4c(c2)C(C)C(=O)N4CCC3)cc1 (configuration not stated)	none
NC(=O)CSc1nc(-c2ccccc2)nc2c1CCCC2	none
COc1ccc(CN(CC2CCC(C(=O)O)CC2)C(=S)Nc2ccc(C)c(Cl)c2)cc1 (configuration not stated)	T cruzi inh 58
Cc1cc(C)cc(N=c2c([N+](=O)[O-])nn(-c3ccc4c(c3)OCCO4)n2O)c1	T cruzi inh 58.4
Cc1ccc(C)c(Oc2ccc(S(=O)(=O)N3CCN(C)CC3)cn2)c1	T cruzi inh 55 (no result: FID counter, MEKK3 PB1 HTS, MEKK2mut PB1 HTS, HCV NS3 hel inh, MEKK2wt PB1 HTS)
Cc1cc(C)c(S(=O)(=O)c2ccc(F)cc2C)c(Cl)n1	T cruzi inh 55.2
COCc1cc(S(=O)c2ccc(Cl)cc2)nc(C)n1 (configuration not stated)	T cruzi inh 61.3
Cc1ccc(OCC(=O)Nc2ccccc2C(=O)N2CCCC2)cc1	none
CC(=O)OCCc1c2ccccc2c(CCCN(C)C)c2ccccc12	none (no result: FID counter, MEKK3 PB1 HTS, MEKK2mut PB1 HTS, HCV NS3 hel inh, MEKK2wt PB1 HTS)
COc1ccc(CCC(C)NC(=O)Cc2ccc(OC)c(OC)c2)c(OC)c1 (configuration not stated)	none
Cc1cc(C)cc(-n2c(N)c(C(=O)Nc3c(C)n(C)n(-c4ccccc4)c3=O)c3nc4ccccc4nc32)c1	T cruzi inh 56
COc1ccc(/C=N/NC(N)=S)cc1	none
CN1CCN(/C=N/c2sc3c(c2C#N)CCCCC3)CC1	T cruzi inh 58
CC1CN(CC(=O)Nc2ccc(S(N)(=O)=O)cc2)CC(C)O1 (configuration not stated)	none
c1ccc(Cc2noc(CN3CCN(CCOc4ccccc4)CC3)n2)cc1	T cruzi inh 57
O=C(Nc1ccc(-c2csc(Nc3ccc(Cl)cc3)n2)cc1)c1cccc(C(F)(F)F)c1	T cruzi inh 68 (no result: FID counter, HCV NS3 hel inh)
CC(NCC(O)COC1CCC(C(C)(C)C)CC1)c1ccccc1 (configuration not stated)	T cruzi inh 74.9
CCOc1ccc(N(C(C)C(=O)N2CCOCC2)S(C)(=O)=O)cc1 (configuration not stated)	none
CC1=CC(C)C(/C=N/N=C(N)N)C(C)C1 (configuration not stated)	none
N#CC1=C(N)OC2=C(CCc3ccccc32)C1c1ccccc1Cl (configuration not stated)	MEKK3 PB1 HTS 144
Cc1ccccc1Cc1c(C)nc2nc(SCC(=O)NCCCN3CCCCC3)nn2c1C	none
Cc1ccc(CN(C)CCc2ccccn2)cc1	T cruzi inh 67
COc1cccc(C(=S)N2CCOCC2)c1OS(=O)(=O)c1ccc(Cl)cc1	none
Cc1cc(C)c2c(N)c3cccc(C)c3nc2n1	T cruzi inh 58
CC1CCCC(NC(=O)c2cccc(S(=O)(=O)N3CCCCC3)c2)C1C (configuration not stated)	none
COc1cc(/C=C/c2ccc3cccc(O)c3n2)c(Br)cc1O	T cruzi inh 55.8
O=C(OCc1ccccc1)c1cn(-c2ccccc2)nc1-c1ccncc1	T cruzi inh 56.6
O=C(/C=C(\O)c1ccc(Cl)cc1)C(=O)NNC(=O)C(O)(c1ccccc1)c1ccccc1	HCV NS3 hel inh 54.4 (no result: T cruzi inh)
O=C(CCl)N(c1ccc(Cl)cc1)c1c[nH]c2ccccc12	T cruzi inh 58
C/C(=N\NC(=S)Nc1c(C)cccc1C)c1cc2ccccc2o1	none
O=C(CN(c1ccc(Cl)c(Cl)c1)S(=O)(=O)c1ccccc1)N1CCc2ccccc2C1	none
O=[N+]([O-])c1ccc(Sc2cccc3cccnc23)c2cccnc12	T cruzi inh 86
CCOc1ccccc1CN1CCC(CO)(CCOc2ccccc2)CC1	FID counter 42.1
O=C(Nc1nc2ccccc2n1CCN1CCOCC1)c1cn(-c2ccccc2)nc1-c1ccccc1	T cruzi inh 66 (no result: MEKK3 PB1 HTS, MEKK2mut PB1 HTS, MEKK2wt PB1 HTS)
S=C1NCN(C2CCCCC2)CN1Cc1ccccc1	none
Cc1ccc2c(c1)C1C=CCC1C(C(=O)O)N2 (configuration not stated)	HCV NS3 hel inh 36.7 (no result: MEKK3 PB1 HTS, MEKK2mut PB1 HTS, MEKK2wt PB1 HTS)
CCC1Sc2ccc(S(=O)(=O)CCC(=O)Nc3cccc(Br)c3)cc2NC1=O (configuration not stated)	none
COC(=O)CCC(=O)Nc1cccc2c(NC(=O)CCC(=O)OC)cccc12	none
Cc1ccccc1OCCn1cnc2cc([N+](=O)[O-])ccc2c1=O	T cruzi inh 60.3
CCOc1ccc2[nH]c(=O)c(CN(Cc3cccs3)Cc3nnnn3C(C)(C)CC)cc2c1	T cruzi inh 58
CN1CCN(C(CNC(=O)c2ccc(Br)o2)c2ccc(F)cc2)CC1 (configuration not stated)	T cruzi inh 62 (no result: FID counter, MEKK3 PB1 HTS, MEKK2mut PB1 HTS, HCV NS3 hel inh, MEKK2wt PB1 HTS)
COc1c(C)cc(Br)cc1C(=O)Nc1ccccc1N1CCN(C(=O)c2ccccc2)CC1	T cruzi inh 66
CC(C)(C)c1cc(CCC(=O)N2CCC2)cc(C(C)(C)C)c1O	MEKK2mut PB1 HTS 25
COc1ccc(CCNc2nc(-c3ccncc3)cs2)cc1OC	none
CCN(CC)CCNc1ncnc2c1[nH]c1ccc(OC)cc12	none
COc1ccc(CCNC(=O)CCC(=O)NC2CCCC(C)C2C)cc1OC (configuration not stated)	none
Cc1ccc(C(=O)NC(=S)Nc2ccc(CN3CCCCC3)cc2)c(C)c1	T cruzi inh 60
